Marks after values point to notes of the source that are not given here.
What was measured:
[1] = tested on: hOCT3 stably transfected HEK293 cells; assay: MTT cytotoxicity assay, hOCT3 cells; type: cell-based, human; details: for TC50 OCT3: MTT, 72 h, hOCT3 HEK293 cells, mean±SD of six experiments; for Fold increase over pcDNA5 OCT3: ratio of TC50 pcDNA5 to TC50 hOCT3 cells
[2] = tested on: hOCT1 stably transfected HEK293 cells; assay: MTT cytotoxicity assay, hOCT1 cells; type: cell-based, human; details: for TC50 OCT1: MTT, 72 h, hOCT1 HEK293 cells, mean±SD of six experiments; for Fold increase over pcDNA5 OCT1: ratio of TC50 pcDNA5 to TC50 hOCT1 cells
[3] = tested on: hOCT1-3 stably transfected HEK293 cells; assay: MTT cytotoxicity assay, result stated across hOCT1-3 cells; details: compared to vector-transfected HEK293 cells
[4] = tested on: hOCT2 stably transfected HEK293 cells; assay: MTT cytotoxicity assay, hOCT2 cells; type: cell-based, human; details: for TC50 OCT2: MTT, 72 h, hOCT2 HEK293 cells, mean±SD of six experiments; for Fold increase over pcDNA5 OCT2: ratio of TC50 pcDNA5 to TC50 hOCT2 cells
hOCT2 [5] = target: T1, hOCT2 (Homo sapiens, UniProt O15244); assay: ASP+-based fluorescence uptake inhibition assay, hOCT2; type: cell-based
T1 sequence (O15244 1-555): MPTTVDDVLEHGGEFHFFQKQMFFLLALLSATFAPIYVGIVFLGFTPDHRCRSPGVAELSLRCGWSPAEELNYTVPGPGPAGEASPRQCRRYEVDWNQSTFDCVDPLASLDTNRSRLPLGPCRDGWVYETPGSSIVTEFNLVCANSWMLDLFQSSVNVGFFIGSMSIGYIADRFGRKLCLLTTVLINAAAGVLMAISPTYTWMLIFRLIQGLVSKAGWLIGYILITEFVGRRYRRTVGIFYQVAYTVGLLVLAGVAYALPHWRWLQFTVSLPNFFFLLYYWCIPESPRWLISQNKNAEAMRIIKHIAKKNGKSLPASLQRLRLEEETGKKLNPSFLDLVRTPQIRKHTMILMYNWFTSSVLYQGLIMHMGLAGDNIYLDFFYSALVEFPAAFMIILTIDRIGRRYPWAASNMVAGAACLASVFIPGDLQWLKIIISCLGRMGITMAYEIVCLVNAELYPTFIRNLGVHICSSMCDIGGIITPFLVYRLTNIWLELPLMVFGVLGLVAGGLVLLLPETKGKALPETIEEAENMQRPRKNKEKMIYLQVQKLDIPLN

[6] = tested on: pcDNA5 (control) stably transfected HEK293 cells; assay: MTT cytotoxicity assay, pcDNA5 control cells; type: cell-based, human; details: 72 h, vector control HEK293 cells, mean±SD of six experiments
hOCT1 [7] = target: T2, hOCT1 (Homo sapiens, UniProt O15245); assay: ASP+-based fluorescence uptake inhibition assay, hOCT1; type: cell-based
T2 sequence (O15245 1-554): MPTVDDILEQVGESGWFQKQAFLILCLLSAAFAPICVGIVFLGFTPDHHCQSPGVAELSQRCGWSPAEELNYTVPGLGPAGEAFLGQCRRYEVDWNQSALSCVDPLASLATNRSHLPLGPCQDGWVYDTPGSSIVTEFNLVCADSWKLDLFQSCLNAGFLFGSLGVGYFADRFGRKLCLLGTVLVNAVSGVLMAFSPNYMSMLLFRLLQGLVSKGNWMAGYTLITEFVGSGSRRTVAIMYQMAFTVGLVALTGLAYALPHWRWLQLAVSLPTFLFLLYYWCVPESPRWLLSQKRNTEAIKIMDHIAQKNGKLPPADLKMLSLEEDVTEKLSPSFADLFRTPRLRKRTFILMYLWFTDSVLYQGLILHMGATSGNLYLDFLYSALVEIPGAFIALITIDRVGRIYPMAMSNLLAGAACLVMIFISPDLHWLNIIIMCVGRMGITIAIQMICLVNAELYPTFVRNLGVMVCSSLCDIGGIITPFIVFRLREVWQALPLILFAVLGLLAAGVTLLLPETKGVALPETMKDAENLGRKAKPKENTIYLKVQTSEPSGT

hOCT3 [8] = target: T3, hOCT3 (Homo sapiens, UniProt O75751); assay: ASP+-based fluorescence uptake inhibition assay, hOCT3; type: cell-based
T3 sequence (O75751 1-556): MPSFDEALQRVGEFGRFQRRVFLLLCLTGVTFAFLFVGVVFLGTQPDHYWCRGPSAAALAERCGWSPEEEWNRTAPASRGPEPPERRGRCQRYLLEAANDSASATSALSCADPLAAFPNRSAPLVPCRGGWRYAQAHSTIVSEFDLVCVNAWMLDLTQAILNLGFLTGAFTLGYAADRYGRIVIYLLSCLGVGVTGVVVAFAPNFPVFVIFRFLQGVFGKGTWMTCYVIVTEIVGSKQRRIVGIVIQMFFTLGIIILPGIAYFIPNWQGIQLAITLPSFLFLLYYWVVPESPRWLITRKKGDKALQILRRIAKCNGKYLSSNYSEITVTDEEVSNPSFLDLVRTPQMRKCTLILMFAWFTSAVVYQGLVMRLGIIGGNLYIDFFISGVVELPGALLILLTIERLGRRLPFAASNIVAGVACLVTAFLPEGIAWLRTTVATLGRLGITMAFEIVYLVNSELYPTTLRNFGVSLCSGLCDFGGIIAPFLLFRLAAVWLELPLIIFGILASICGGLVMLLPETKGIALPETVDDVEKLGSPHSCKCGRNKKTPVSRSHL

hOCT3 [9] = target: T3, hOCT3; assay: β-Carboline uptake assay; type: in vitro ADME; details: 1 μM substrate, 30 minutes
Outline: (§1)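 Flp-in HEK293 cells stably expressing the transporter, with empty pcDNA5/FRT vector cells as control, were grown overnight at 100 000 cells/well on poly-L-ornithine-coated plastic. Cells were washed twice with HBSS, acclimated for 10 min at 37 °C, then given 1 µM substrate in HBSS for 30 min. Uptake was stopped with three ice-cold HBSS washes. Cells were lysed in acetonitrile with internal standard, and drug was quantified by ESI-positive LC-MS/MS and normalized to total protein (BCA).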

hOCT1 [10] = target: T2, hOCT1; assay: β-Carboline uptake assay; type: in vitro ADME; details: 1 μM substrate, 30 minutes
Outline: as §1

[11] = single ingestion of Ayahuasca, healthy volunteers; ref Riba et al., 2012; cited from earlier work
hOCT2 [12] = target: T1, hOCT2; details: read-out: Ki for hOCT2; hOCT2 expressed in HEK293 cells; ref Ito et al., 2012; cited from earlier work
[13] = human plasma; ref Ito et al., 2012; cited from earlier work

Row | Structure (SMILES) | TC50 OCT3 [1] | Fold increase over pcDNA5 OCT3 [1] | TC50 OCT1 [2] | Fold increase over pcDNA5 OCT1 [2] | Effect of hOCT1-3 expression on cytotoxicity (in words) [3] | TC50 OCT2 [4] | Fold increase over pcDNA5 OCT2 [4] | IC50 (hOCT2 [5]) | TC50 pcDNA5 [6] | IC50 (hOCT1 [7]) | IC50 (hOCT3 [8]) | Accumulation in hOCT3 transfected cells relative to vector cells (hOCT3 [9]) | Accumulation in hOCT1 transfected cells relative to vector cells (hOCT1 [10]) | Plasma concentration after Ayahuasca [11] | Ki (hOCT2 [12]) | Clinically encountered concentrations in plasma [13]
1 | Cn1c2c(c3ccccc31)CC[N+](C)=C2.[I-] [2,9-dimethyl-4,9-dihydro-3Hβ-carbolin-2-ium, iodide] | 80.6 ± 7.2 µM | 1.6 fold | 119 ± 33 µM | 1.1 fold | no significant effect | 117 ± 22 µM | 1.1 fold | 0.524 ± 0.088 µM | 127 ± 18 µM | 40.4 ± 2.4 µM | 7.3 ± 0.5 µM | – | – | – | – | –
2 | COc1ccc2c3c([nH]c2c1)C(C)=NCC3 [Harmaline, 4,9-dihydro-7-methoxy-1-methyl-3H-pyrido[3,4-b] indole] | 33.1 ± 8.2 µM | 0.69 fold | 23.0 ± 5.1 µM | 1.0 fold | no significant effect | 35.5 ± 3.8 µM | 0.65 fold | – | 23.0 ± 3.6 µM | 27.6 ± 3.8 µM | 4.76 ± 0.46 µM | ~ 2 fold | ~ 2 fold | mid to high nanomolar range | – | –
3 | COc1ccc2c(c1)[nH]c1c(C)nccc12 [Harmine, 7-methoxy-1-methyl-9H-pyrido[3,4-b] indole] | 2.81 ± 0.23 µM | – | 2.55 ± 0.26 µM | – | no significant effect | 3.01 ± 0.41 µM | – | – | 2.87 ± 0.47 µM | 23.1 ± 2.8 µM | 17.7 ± 1 µM | – | – | – | – | –
4 | C[n+]1ccc(-c2ccccc2)cc1 [MPP+, 1-methyl-4-phenylpyridinium] | 5.86±0.68 ^a μM | 10.9 fold | 3.88±0.38 ^a μM | 16.4 fold | – | 7.16±0.75 ^a μM | 8.9 fold | – | 63.6 ± 12.7 µM | – | – | – | – | – | – | –
5 | C[n+]1ccc2c(c1)[nH]c1ccccc12.[I-] [Norharmanium, 2-methyl-9H-β-carboline-2-ium, iodide] | 10.8±1.4 ^a μM | 11.0 fold | 9.05±2.54 ^a μM | 13.1 fold | greatly increased toxicity | 13.4±2.4 ^a μM | 8.9 fold | – | 119 ± 18 µM | 70.5 ± 6.6 µM | 13.1 ± 0.1 µM | – | – | – | – | –
6 | CN/C(=N/CCSCc1nc[nH]c1C)NC#N [cimetidine] | – | – | – | – | – | – | – | – | – | – | – | – | – | – | 95 to 146 µM | 2.0 to 3.6 µM
